# The source made the active and inactive calls. The calls are words filed in the database; no cut-off is given here.
# How the values were obtained:
# [1] = tested on: Candida albicans; assay: Antifungal activity against Candida albicans isolate after 72 hrs by twofold serial dilution method; format: functional
# [2] = tested on: Aspergillus fumigatus; assay: Antifungal activity against Aspergillus fumigatus isolate after 72 hrs by twofold serial dilution method; format: functional
# [3] = tested on: Staphylococcus aureus; assay: Antibacterial activity against Staphylococcus aureus ATCC 6538 after 24 to 48 hrs by twofold serial dilution method; format: functional
# Outline: (§1)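 Broth microdilution in Müller–Hinton broth. DMSO stocks at 800 were diluted twofold from 400 down to 6.25. Wells received 10^6 CFU/mL bacterial suspension and were incubated at 36 °C for 24–48 h, with controls. MIC was read per well. Duplicate assays; run only for compounds giving inhibition zones ≥14 mm.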
# [4] = tested on: Bacillus subtilis; assay: Antibacterial activity against Bacillus subtilis NRRL B-14819 after 24 to 48 hrs by twofold serial dilution method; format: functional; outline: as §1
# [5] = tested on: Micrococcus luteus; assay: Antibacterial activity against Micrococcus luteus ATCC 21881 after 24 to 48 hrs by twofold serial dilution method; format: functional; outline: as §1
# [6] = tested on: Escherichia coli; assay: Antibacterial activity against Escherichia coli ATCC 25922 after 24 to 48 hrs by twofold serial dilution method; format: functional; outline: as §1
# [7] = tested on: Pseudomonas aeruginosa; assay: Antibacterial activity against Pseudomonas aeruginosa ATCC 27853 after 24 to 48 hrs by twofold serial dilution method; format: functional; outline: as §1
# [8] = tested on: Klebsiella pneumoniae; assay: Antibacterial activity against Klebsiella pneumoniae isolate after 24 to 48 hrs by twofold serial dilution method; format: functional; outline: as §1
# [9] = tested on: Candida tropicalis; assay: Antifungal activity against Candida tropicalis isolate after 72 hrs by twofold serial dilution method; format: functional, organism-based
# [10] = tested on: Pichia kudriavzevii; assay: Antifungal activity against Candida krusei isolate after 72 hrs by twofold serial dilution method; format: functional, organism-based
# [11] = tested on: Aspergillus niger; assay: Antifungal activity against Aspergillus niger isolate after 72 hrs by twofold serial dilution method; format: functional, organism-based
# [12] = tested on: Trichophyton rubrum; assay: Antifungal activity against Trichophyton rubrum isolate after 72 hrs by twofold serial dilution method; format: functional, organism-based
# [13] = tested on: Staphylococcus aureus; assay: Antibacterial activity against Staphylococcus aureus ATCC 6538 at 1 mg/mL after 24 hrs by agar diffusion method; format: functional; conditions: ATCC 6538, 24 h, read-out: Diameter of inhibition zone
# Outline: (§2)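 Agar disc diffusion: 5 mm sterile paper discs soaked in 1 mg/mL test solution in DMSO were placed on agar seeded with the organism, in triplicate, with a DMSO-only control. Bacterial plates were incubated at 37 °C for 24 h and fungal plates for 7 days. Read-out was the average inhibition-zone diameter in mm. Fungi were clinical isolates.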
# [14] = tested on: Bacillus subtilis; assay: Antibacterial activity against Bacillus subtilis NRRL B-14819 at 1 mg/mL after 24 hrs by agar diffusion method; format: functional; conditions: read-out: Diameter of inhibition zone; outline: as §2
# [15] = tested on: Micrococcus luteus; assay: Antibacterial activity against Micrococcus luteus ATCC 21881 at 1 mg/mL after 24 hrs by agar diffusion method; format: functional; conditions: ATCC 21881, 24 h, read-out: Diameter of inhibition zone; outline: as §2
# [16] = tested on: Escherichia coli; assay: Antibacterial activity against Escherichia coli ATCC 25922 at 1 mg/mL after 24 hrs by agar diffusion method; format: functional; conditions: ATCC 25922, 24 h, read-out: Diameter of inhibition zone; outline: as §2
# [17] = tested on: Pseudomonas aeruginosa; assay: Antibacterial activity against Pseudomonas aeruginosa ATCC 27853 at 1 mg/mL after 24 hrs by agar diffusion method; format: functional; conditions: ATCC 27853, 24 h, read-out: Diameter of inhibition zone; outline: as §2
# [18] = tested on: Klebsiella pneumoniae; assay: Antibacterial activity against Klebsiella pneumoniae isolate at 1 mg/mL after 24 hrs by agar diffusion method; format: functional; conditions: read-out: Diameter of inhibition zone; outline: as §2
# [19] = tested on: Candida albicans; assay: Antifungal activity against Candida albicans isolate at 1 mg/mL after 7 days by twofold serial dilution method; format: functional; conditions: 168 h, read-out: Diameter of inhibition zone
# [20] = tested on: Aspergillus fumigatus; assay: Antifungal activity against Aspergillus fumigatus isolate at 1 mg/mL after 7 days by agar diffusion method; format: functional; conditions: 168 h, read-out: Diameter of inhibition zone; outline: as §2
# [21] = tested on: Mus musculus; assay: Anticonvulsant activity in Wister albino mouse assessed as protection against subcutaneous metrazole-induced seizures at 100 mg/kg, ip administered 30 mins before metrazole challenge measured after 30 mins; format: functional; conditions: route intraperitoneal
# Outline: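 Wistar albino mice, either sex, 25–30 g, 3 months old, in groups of six. Compounds in DMSO were given ip at 30, 100 or 300 mg/kg; vehicle-only controls. After 30 min, metrazole 100 mg/kg in DMSO was injected sc at the posterior midline. Protection meant absence of any clonic spasm lasting ≥5 s; scored as protected/tested.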
# [22] = tested on: Mus musculus; assay: Anticonvulsant activity in Wister albino mouse assessed as protection against maximal electroshock-induced seizures at 100 mg/kg, ip administered 30 mins before metrazole challenge measured after 30 mins; format: functional; conditions: route intraperitoneal
smiles,measurement,setting,value
Clc1ccc(COC(Cn2ccnc2)c2ccc(Cl)cc2Cl)c(Cl)c1 (stereo unspecified) [MICONAZOLE],MIC,[1],3.12 mg/L
same,MIC,[2],3.12 mg/L
Sc1nnc(COC(Cn2nnnc2Cc2ccccc2)c2ccc(Cl)cc2)n1-c1ccc(Cl)cc1 (stereo unspecified),MIC,[3],25 mg/L
same,MIC,[4],50 mg/L
same,MIC,[5],100 mg/L
same,MIC,[6],50 mg/L
same,MIC,[7],≥ 200 mg/L
same,MIC,[8],≥ 200 mg/L
same,MIC,[1],25 mg/L
same,MIC,[2],≥ 200 mg/L
same,Activity,[9],inactive
same,Activity,[10],inactive
same,Activity,[11],inactive
same,Activity,[12],inactive
same,zone of inhibition at 1000 µg/mL,[13],≥ 14 mm
same,zone of inhibition at 1000 µg/mL,[14],≥ 14 mm
same,zone of inhibition at 1000 µg/mL,[15],≥ 14 mm
same,zone of inhibition at 1000 µg/mL,[16],≥ 14 mm
same,zone of inhibition at 1000 µg/mL,[17],≥ 14 mm
same,zone of inhibition at 1000 µg/mL,[18],≥ 14 mm
same,zone of inhibition at 1000 µg/mL,[19],≥ 14 mm
same,zone of inhibition at 1000 µg/mL,[20],≥ 14 mm
Cc1cc(C)n(C(=O)COC(Cn2nnc(-c3ccccc3)n2)c2ccc(Cl)cc2)n1 (stereo unspecified),MIC,[3],12.5 mg/L
same,MIC,[4],25 mg/L
same,MIC,[5],50 mg/L
same,MIC,[6],50 mg/L
same,MIC,[7],100 mg/L
same,MIC,[8],100 mg/L
same,Activity,[9],inactive
same,Activity,[10],inactive
same,Activity,[11],inactive
same,Activity,[12],inactive
same,Activity,[21],0%
same,Activity,[22],0%
same,zone of inhibition at 1000 µg/mL,[13],≥ 14 mm
same,zone of inhibition at 1000 µg/mL,[14],≥ 14 mm
same,zone of inhibition at 1000 µg/mL,[15],≥ 14 mm
same,zone of inhibition at 1000 µg/mL,[16],≥ 14 mm
same,zone of inhibition at 1000 µg/mL,[17],≥ 14 mm
same,zone of inhibition at 1000 µg/mL,[18],≥ 14 mm
same,zone of inhibition at 1000 µg/mL,[19],≥ 14 mm
same,zone of inhibition at 1000 µg/mL,[20],≥ 14 mm
O=C(COC(Cn1nnnc1Cc1ccccc1)c1ccc(Cl)cc1)N/N=C/c1ccc(Cl)cc1 (stereo unspecified),MIC,[3],100 mg/L
same,MIC,[4],100 mg/L
same,MIC,[5],100 mg/L
same,MIC,[6],100 mg/L
same,MIC,[7],≥ 200 mg/L
same,MIC,[8],≥ 200 mg/L
same,Activity,[9],inactive
same,Activity,[10],inactive
same,Activity,[11],inactive
same,Activity,[12],inactive
same,Activity,[21],50%
same,Activity,[22],50%
same,zone of inhibition at 1000 µg/mL,[13],≥ 14 mm
same,zone of inhibition at 1000 µg/mL,[14],≥ 14 mm
same,zone of inhibition at 1000 µg/mL,[15],≥ 14 mm
same,zone of inhibition at 1000 µg/mL,[16],≥ 14 mm
same,zone of inhibition at 1000 µg/mL,[17],≥ 14 mm
same,zone of inhibition at 1000 µg/mL,[18],≥ 14 mm
same,zone of inhibition at 1000 µg/mL,[19],≥ 14 mm
same,zone of inhibition at 1000 µg/mL,[20],≥ 14 mm
Clc1ccccc1C(c1ccccc1)(c1ccccc1)n1ccnc1 [CLOTRIMAZOLE],MIC,[1],6.25 mg/L
same,MIC,[2],12.5 mg/L
Sc1nnc(COC(Cn2nnc(-c3ccccc3)n2)c2ccc(Cl)cc2)n1-c1ccccc1 (stereo unspecified),MIC,[3],12.5 mg/L
same,MIC,[4],50 mg/L
same,MIC,[5],50 mg/L
same,MIC,[6],50 mg/L
same,MIC,[7],100 mg/L
same,MIC,[8],50 mg/L
same,Activity,[9],inactive
same,Activity,[10],inactive
same,Activity,[11],inactive
same,Activity,[12],inactive
same,Activity,[21],33%
same,Activity,[22],33%
same,zone of inhibition at 1000 µg/mL,[13],≥ 14 mm
same,zone of inhibition at 1000 µg/mL,[14],≥ 14 mm
same,zone of inhibition at 1000 µg/mL,[15],≥ 14 mm
same,zone of inhibition at 1000 µg/mL,[16],≥ 14 mm
same,zone of inhibition at 1000 µg/mL,[17],≥ 14 mm
same,zone of inhibition at 1000 µg/mL,[18],≥ 14 mm
same,zone of inhibition at 1000 µg/mL,[19],≥ 14 mm
same,zone of inhibition at 1000 µg/mL,[20],≥ 14 mm
Sc1nnc(COC(Cn2nnnc2Cc2ccccc2)c2ccc(Cl)cc2)o1 (stereo unspecified),MIC,[3],50 mg/L
same,MIC,[4],100 mg/L
same,MIC,[5],100 mg/L
same,MIC,[6],≥ 200 mg/L
same,MIC,[7],≥ 200 mg/L
same,MIC,[8],≥ 200 mg/L
same,MIC,[1],100 mg/L
same,MIC,[2],≥ 200 mg/L
same,Activity,[9],inactive
same,Activity,[10],inactive
same,Activity,[11],inactive
same,Activity,[12],inactive
same,zone of inhibition at 1000 µg/mL,[13],≥ 14 mm
same,zone of inhibition at 1000 µg/mL,[14],≥ 14 mm
same,zone of inhibition at 1000 µg/mL,[15],≥ 14 mm
same,zone of inhibition at 1000 µg/mL,[16],≥ 14 mm
same,zone of inhibition at 1000 µg/mL,[17],≥ 14 mm
same,zone of inhibition at 1000 µg/mL,[18],≥ 14 mm
same,zone of inhibition at 1000 µg/mL,[19],≥ 14 mm
same,zone of inhibition at 1000 µg/mL,[20],≥ 14 mm
OC(Cn1nnc(-c2ccccc2)n1)c1ccc(Cl)cc1 (stereo unspecified),Activity,[21],0%
same,Activity,[22],0%
Sc1nnc(COC(Cn2nnc(-c3ccccc3)n2)c2ccc(Cl)cc2)o1 (stereo unspecified),MIC,[3],6.25 mg/L
same,MIC,[4],25 mg/L
same,MIC,[5],50 mg/L
same,MIC,[6],25 mg/L
same,MIC,[7],50 mg/L
same,MIC,[8],100 mg/L
same,Activity,[9],inactive
same,Activity,[10],inactive
same,Activity,[11],inactive
same,Activity,[12],inactive
same,Activity,[21],33%
same,Activity,[22],0%
same,zone of inhibition at 1000 µg/mL,[13],≥ 14 mm
same,zone of inhibition at 1000 µg/mL,[14],≥ 14 mm
same,zone of inhibition at 1000 µg/mL,[15],≥ 14 mm
same,zone of inhibition at 1000 µg/mL,[16],≥ 14 mm
same,zone of inhibition at 1000 µg/mL,[17],≥ 14 mm
same,zone of inhibition at 1000 µg/mL,[18],≥ 14 mm
same,zone of inhibition at 1000 µg/mL,[19],≥ 14 mm
same,zone of inhibition at 1000 µg/mL,[20],≥ 14 mm
Clc1ccc(C(Cn2nnnc2Cc2ccccc2)OCc2nnc(Nc3ccccc3)o2)cc1 (stereo unspecified),MIC,[3],25 mg/L
same,MIC,[4],50 mg/L
same,MIC,[5],≥ 200 mg/L
same,MIC,[6],50 mg/L
same,MIC,[7],≥ 200 mg/L
same,MIC,[8],≥ 200 mg/L
same,MIC,[1],25 mg/L
same,MIC,[2],≥ 200 mg/L
same,Activity,[9],inactive
same,Activity,[10],inactive
same,Activity,[11],inactive
same,Activity,[12],inactive
same,zone of inhibition at 1000 µg/mL,[13],≥ 14 mm
same,zone of inhibition at 1000 µg/mL,[14],≥ 14 mm
same,zone of inhibition at 1000 µg/mL,[15],≥ 14 mm
same,zone of inhibition at 1000 µg/mL,[16],≥ 14 mm
same,zone of inhibition at 1000 µg/mL,[17],≥ 14 mm
same,zone of inhibition at 1000 µg/mL,[18],≥ 14 mm
same,zone of inhibition at 1000 µg/mL,[19],≥ 14 mm
same,zone of inhibition at 1000 µg/mL,[20],≥ 14 mm
